Series [1] concerns the target cAMP-dependent protein kinase (PKA) (Homo sapiens, UniProt P22694+P17612+P22612). Kind of series: In vitro inhibitory activity against protein kinase A. It counts as protein assay, unidentified. A digest of the protocol:
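PKA catalytic subunit, 0.8 unit/assay, with Kemptide (LRRASLG) at 10 µg/mL. Buffers and procedure as for the src assay: 50 mM HEPES pH 7.4, 0.015% Brij 35, 0.1 mM EDTA, [γ-32P]ATP transfer, phosphoric acid stop, filter capture. Six inhibitor concentrations in triplicate; IC50 from mean of ≥2 determinations.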

Series [2] addresses Proto-oncogene tyrosine-protein kinase Src (Homo sapiens, UniProt P12931). In words: Tested for in vitro inhibitory activity against tyrosine protein kinase pp60 c-src. An outline of the steps:
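pp60c-src purified from human platelet membrane vesicles by anti-src immunoaffinity chromatography. Reaction stopped after 45 min with 5% phosphoric acid; nitrocellulose filter capture. Six inhibitor concentrations in triplicate; IC50 from mean of ≥2 determinations.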

Series [3] can be described thus: Reaction rate parameter value for phosphate with transfer with respect to ATP. An outline of the steps:
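Platelet pp60c-src, same peptide-phosphorylation assay run at four ATP levels (5, 50, 400 µM, 2 mM), six inhibitor concentrations in triplicate at each. Apparent KM and Vmax shifts used to pick an inhibition model; data fitted for KM, Vmax and KI, with fit quality given as RMS. Values from a representative experiment with substrate-only controls.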

Values joined by “and” are separate entries in the source; they are usually repeats but may differ in a detail not shown here. Identical values can stand only once.

Sequence of Proto-oncogene tyrosine-protein kinase Src (P12931 2-536 limits assumed): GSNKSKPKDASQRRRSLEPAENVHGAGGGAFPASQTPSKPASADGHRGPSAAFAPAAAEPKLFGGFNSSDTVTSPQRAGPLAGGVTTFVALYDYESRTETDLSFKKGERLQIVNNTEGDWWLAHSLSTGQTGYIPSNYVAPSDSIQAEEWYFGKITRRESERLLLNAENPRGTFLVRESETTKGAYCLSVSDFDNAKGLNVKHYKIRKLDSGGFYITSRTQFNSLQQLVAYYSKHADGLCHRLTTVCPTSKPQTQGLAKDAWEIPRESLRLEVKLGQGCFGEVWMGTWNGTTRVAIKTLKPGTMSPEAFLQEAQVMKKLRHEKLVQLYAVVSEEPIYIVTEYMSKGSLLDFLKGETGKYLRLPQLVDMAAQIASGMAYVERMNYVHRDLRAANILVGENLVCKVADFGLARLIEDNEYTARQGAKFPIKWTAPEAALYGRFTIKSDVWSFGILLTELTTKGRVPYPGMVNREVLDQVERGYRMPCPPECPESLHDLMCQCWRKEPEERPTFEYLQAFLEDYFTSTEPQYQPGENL

As for `Oc1cc2c3cc(O)c(O)cc3n(Cc3cccnc3)c2cc1O`, the values for the IC50 in series [1] and in series [2] were 108 µM and 8 µM, respectively.

As to `O=[N+]([O-])c1ccc(S(=O)(=O)n2c3cc(O)c(O)cc3c3ccc(O)c(O)c32)cc1`, the figures for the concentration for half-maximal inhibition (IC50) in series [1] and in series [2] were 168 µM and 12 µM, respectively.

As for `O=c1c2cc(O)c(O)cc2c2cc(O)c(O)cc2n1Cc1ccc(S(=O)(=O)c2ccccc2)cc1`, the IC50 in series [1] worked out at 51 µM; in series [2], 2 µM.

`Oc1cc2nc(O)c3c(O)c(O)ccc3c2cc1O`: the IC50 in series [1] is 92 µM; in series [2], 0.9 µM.

`O=c1c2c(O)c(O)ccc2c2cc(O)c(O)cc2n1Cc1ccc(S(=O)(=O)c2ccccc2)cc1`: the IC50 stood at 634 µM in series [1] and 7.2 µM in series [2].

On to `CS(=O)(=O)c1ccc(C(=O)n2c3cc(O)c(O)cc3c3c(Br)cc(O)c(O)c32)cc1`, for which the concentration for half-maximal inhibition (IC50) in series [1] was 4 µM; in series [2], 9 µM.

In the case of `O=C(c1ccc2ccccc2c1)n1c2cc(O)c(O)cc2c2ccc(O)c(O)c21`, the IC50 was found to be 1 µM in series [1] and 0.5 µM in series [2].

With `O=C(c1ccc(-c2ccccc2)cc1)n1c2cc(O)c(O)cc2c2ccc(O)c(O)c21`, the values for the IC50 in series [1] and in series [2] were 3.2 µM and 0.6 µM, respectively.

Turning to `N#Cc1ccc(Cn2c3cc(O)c(O)cc3c3c(Br)cc(O)c(O)c32)cc1`, the IC50 in series [1] stood at 6.6 µM; in series [2], 0.9 µM.

For `Oc1cc2c3ccc(O)c(O)c3n(Cc3c(Cl)cccc3Cl)c2cc1O`, the half-inhibitory concentration (IC50) in series [1] is 435 µM; in series [2], 0.9 µM.

Take `CS(=O)(=O)c1ccc(C(=O)n2c3cc(O)c(O)cc3c3ccc(O)c(O)c32)cc1`: the IC50 came to 40 µM in series [1] and 0.4 µM in series [2].

For the compound `O=c1c2cc(O)c(O)cc2c2cc(O)c(O)cc2n1Cc1ccc([N+](=O)[O-])cc1`, the figures for the IC50 in series [1] and in series [2] were 8.4 µM and 0.9 µM, respectively.

Consider `O=S(=O)(c1ccccc1)c1ccc(Cn2c3cc(O)c(O)cc3c3ccc(O)c(O)c32)cc1`, for which the IC50 came out at 317 µM in series [1] and 0.6 µM in series [2].

As for `O=S(=O)(c1ccccc1)n1c2cc(O)c(O)cc2c2ccc(O)c(O)c21`, the IC50 turned out to be 250 µM in series [1] and 15 µM in series [2].

For the compound `Oc1cc2c3ccc(O)c(O)c3n(Cc3ccc(Br)cc3)c2cc1O`, the figures for the IC50 in series [1] and in series [2] were 374 µM and 3.4 µM, respectively.

As to `N#Cc1ccc(Cn2c3cc(O)c(O)cc3c3ccc(O)c(O)c32)cc1`, the IC50 stood at 275 µM in series [1] and 0.4 µM in series [2].

Take `Oc1cc2nc(O)c3cc(O)c(O)cc3c2cc1O`: the IC50 in series [1] is above 800 µM; in series [2] it was 1 µM.

For the compound `O=C(c1ccccc1)n1c2cc(O)c(O)cc2c2cc(O)c(O)cc21`, the IC50 in series [1] came to 415 µM; in series [2], 4 µM.

As for `CC(C)(C)c1ccc(C(=O)n2c3cc(O)c(O)cc3c3ccc(O)c(O)c32)cc1`, the IC50 came out at 50 µM in series [1] and 0.7 µM in series [2].

For the compound `O=C(c1ccc(Br)cc1)n1c2cc(O)c(O)cc2c2ccc(O)c(O)c21`, the IC50 was found to be 4.2 µM in series [1] and 1.4 µM in series [2].

With `O=S(=O)(c1cc(Cl)ccc1Cl)n1c2cc(O)c(O)cc2c2ccc(O)c(O)c21`, the IC50 in series [1] was determined as 223 µM; in series [2], 7.7 µM.

Turning to `Oc1cc2c3ccc(O)c(O)c3n(Cc3ccccc3)c2cc1O`, the figures for the IC50 in series [1] and in series [2] were 210 µM and 2 µM, respectively.

Take `O=S(=O)(Cc1ccccc1)n1c2cc(O)c(O)cc2c2ccc(O)c(O)c21`: the IC50 in series [1] amounted to 78 µM; in series [2], 14 µM.

Take `O=C(c1ccc(C(F)(F)F)cc1)n1c2cc(O)c(O)cc2c2ccc(O)c(O)c21`: the IC50 in series [1] amounted to 10 µM; in series [2], 0.7 µM.

For `O=C(c1cccc([N+](=O)[O-])c1)n1c2cc(O)c(O)cc2c2ccc(O)c(O)c21`, the IC50 in series [1] was 1.5 µM; in series [2], 0.6 µM.

As to `O=c1c2cc(O)c(O)cc2c2cc(O)c(O)cc2n1Cc1ccc(Cl)c(Cl)c1`, the IC50 worked out at 20 µM in series [1] and 1.3 µM in series [2].

As for `Oc1cc2[nH]c3c(O)c(O)ccc3c2cc1O`, the values for the IC50 in series [1] and in series [2] were 47 µM and 0.8 µM, respectively.

With `Oc1cc2[nH]c3c(O)c(O)cc(Br)c3c2cc1O`, the IC50 in series [1] was found to be 17 µM; in series [2], 0.6 µM.

With `O=S(=O)(c1ccccc1)n1c2cc(O)c(O)cc2c2cc(O)c(O)cc21`, the IC50 is above 600 µM in series [1] and 24 µM in series [2].

With `CCn1c(=O)c2c(O)c(O)ccc2c2cc(O)c(O)cc21`, the IC50 amounted to 541 µM in series [1] and 11 µM in series [2].

Consider `O=C(c1ccccc1)n1c2cc(O)c(O)cc2c2ccc(O)c(O)c21`, for which the IC50 in series [1] amounted to 240 µM; in series [2], 0.9 µM.

`Oc1cc2[nH]c3cc(O)c(O)cc3c2cc1O`: in series [3], the Ki is 1.06 µM and 0.53 µM; the Km is 68.1 µM and 29.2 µM. Moreover, the concentration for half-maximal inhibition (IC50) in series [1] worked out at 58 µM. Also, in series [2], the IC50 was found to be 1.5 µM.

On to `Oc1cc2c3cc(O)c(O)cc3n(Cc3ccccc3)c2cc1O`, for which the IC50 in series [1] is 115 µM; in series [2] it was 7 µM.

As for `O=c1c2c(O)c(O)ccc2c2cc(O)c(O)cc2n1Cc1ccccc1`, the IC50 is 284 µM in series [1] and 21 µM in series [2].

Take `O=C(c1ccc(C(F)(F)F)cc1)n1c2cc(O)c(O)cc2c2c(Br)cc(O)c(O)c21`: the values for the IC50 in series [1] and in series [2] were 7 µM and 2 µM, respectively.

In the case of `Oc1cc2c3ccc(O)c(O)c3n(CCCc3ccccc3)c2cc1O`, the IC50 in series [1] and in series [2] was 0.5 µM each time.

As for `O=c1c2c(O)c(O)ccc2c2cc(O)c(O)cc2n1Cc1ccc([N+](=O)[O-])cc1`, the IC50 in series [1] worked out at 309 µM; in series [2], 61 µM.

Turning to `O=c1c2c(O)c(O)ccc2c2cc(O)c(O)cc2n1Cc1ccc(Cl)c(Cl)c1`, the IC50 in series [1] stood at 410 µM; in series [2], 197 µM.

Turning to `O=c1c2cc(O)c(O)cc2c2cc(O)c(O)cc2n1Cc1ccccc1`, the IC50 was 390 µM in series [1] and 5.4 µM in series [2].

As to `Oc1cc2c3ccc(O)c(O)c3n(Cc3ccc(C(F)(F)F)cc3)c2cc1O`, the IC50 turned out to be 50 µM in series [1] and 9 µM in series [2].

Consider `O=C(CCc1ccccc1)n1c2cc(O)c(O)cc2c2ccc(O)c(O)c21`, for which the values for the IC50 in series [1] and in series [2] were 2.3 µM and 0.4 µM, respectively.

On to `CCn1c(=O)c2cc(O)c(O)cc2c2cc(O)c(O)cc21`, for which the IC50 in series [1] is above 2000 µM; in series [2], 4.1 µM.

Take `CC(C)(C)c1ccc(C(=O)n2c3cc(O)c(O)cc3c3c(Br)cc(O)c(O)c32)cc1`: the IC50 in series [1] worked out at 40 µM; in series [2], 12 µM.

For the compound `Cc1cccc(Cn2c3cc(O)c(O)cc3c3ccc(O)c(O)c32)c1`, the IC50 in series [1] is 23 µM; in series [2], 1.7 µM.

Take `O=c1oc2c(O)c(O)cc3c(=O)oc4c(O)c(O)cc1c4c23` [ELLAGIC ACID]: the values for the IC50 in series [1] and in series [2] were 0.6 µM and 0.3 µM, respectively.

For orientation: IC50 means the point on the concentration scale where inhibition reaches its midpoint. A lower IC50 goes with greater potency in that assay. As usually defined, the Ki is a dissociation constant, usually derived from enzyme kinetics or from competition with a known ligand. Low values mean a stronger hold on the target, high ones a looser hold on the target. What is called Km is the concentration of substrate that gives half-maximal velocity.

Source of the values: ChEMBL document CHEMBL1127577, “Identification of tricyclic analogs related to ellagic acid as potent/selective tyrosine protein kinase inhibitors” (J Med Chem, 1994).
